Experimental data taken from ChEMBL document CHEMBL3352004, “(7-Benzyloxy-2,3-dihydro-1H-pyrrolo[1,2-a]indol-1-yl)acetic Acids as S1P1 Functional Antagonists” (ACS Med Chem Lett, 2014).
≈ marks a conversion by molar mass, not a printed value. Calls of active or inactive are those of the source. The calls are words filed in the database; no cut-off is given here.

Tests used:
[1] = Drug level in rat brain at 1 mg/kg, po dosed for 6 consecutive days; format: ADME, organism-based; parameters: dose 1 mg/kg, route oral; details: read-out: Drug uptake
How it was run: (§1)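 Repeat-dose rat CNS distribution: 1.0 mg/kg given on six consecutive days. Plasma, brain and CSF were sampled over the 24 h after the last dose. Average concentrations in brain and plasma gave the brain-to-plasma ratio.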

[2] = Volume of distribution at steady state in Sprague-Dawley rat at 1 mg/kg, iv; format: ADME, organism-based; parameters: dose 1 mg/kg, route intravenous; details: in vivo, read-out: Vdss
[3] = Elimination half life in Sprague-Dawley rat at 1 mg/kg, po; format: ADME, organism-based; parameters: dose 1 mg/kg, route oral; details: in vivo, read-out: beta t1/2 (converted)
[4] = Drug level in rat plasma at 1 mg/kg, po dosed for 6 consecutive days; format: ADME, organism-based; parameters: dose 1 mg/kg, route oral; how it was run: as §1
[5] = Oral bioavailability in Sprague-Dawley rat at 1 mg/kg; format: ADME, organism-based; details: in vivo
Cytochrome P450 2D6 = Cytochrome P450 2D6 (Homo sapiens, UniProt P10635); test: Inhibition of CYP2D6 (unknown origin); format: ADME
Mus musculus [6] = test: Reduction of disease index score in C57Bl/6 mouse experimental autoimmune encephalomyelitis model of multiple sclerosis at 0.1 to 0.3 mg/kg dosed for 24 days; format: functional, organism-based
How it was run: (§2)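 Female C57Bl/6 mice with EAE, a demyelinating autoimmune disease induced to model MS, given compound orally at 0.1, 0.3 or 1.0 mg/kg for 24 days alongside a vehicle group. Clinical scoring began on day 10: 0 healthy; 1 limp tail or hind-limb weakness; 2 limp tail plus limb weakness, or weakness of ≥2 limbs; 3 severe limb weakness or single-limb paralysis; 4 paralysis of ≥2 limbs; 5 death. Mean group score reported.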

[7] = biological target: T1, Sphingosine 1-phosphate receptor 5 (Homo sapiens, UniProt Q9H228); test: Agonist activity at human S1P5 receptor by beta-arrestin recruitment assay relative to S1P
[8] = biological target: T2, Sphingosine 1-phosphate receptor 4 (Homo sapiens, UniProt O95977); test: Agonist activity at human S1P4 receptor by beta-arrestin recruitment assay
T2 sequence (O95977 whole entry): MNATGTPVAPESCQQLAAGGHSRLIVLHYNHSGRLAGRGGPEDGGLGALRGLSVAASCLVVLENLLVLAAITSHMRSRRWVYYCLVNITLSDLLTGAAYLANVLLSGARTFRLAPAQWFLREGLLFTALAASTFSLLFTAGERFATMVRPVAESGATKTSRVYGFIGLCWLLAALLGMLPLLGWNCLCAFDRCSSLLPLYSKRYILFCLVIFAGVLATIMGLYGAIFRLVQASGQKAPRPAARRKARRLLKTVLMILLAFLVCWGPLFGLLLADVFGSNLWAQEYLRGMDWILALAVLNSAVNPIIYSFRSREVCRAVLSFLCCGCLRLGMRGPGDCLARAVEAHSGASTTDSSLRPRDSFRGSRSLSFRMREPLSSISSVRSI

Mus musculus [9] = test: Reduction of disease index score in C57Bl/6 mouse experimental autoimmune encephalomyelitis model of multiple sclerosis at 0.1 mg/kg dosed for 24 days; format: functional, organism-based; parameters: dose 0.1 mg/kg; how it was run: as §2
[10] = Tmax in Sprague-Dawley rat at 1 mg/kg, po; format: ADME, organism-based; parameters: dose 1 mg/kg, route oral; details: in vivo
[11] = biological target: T3, Sphingosine 1-phosphate receptor 1 (Homo sapiens, UniProt P21453); test: Agonist activity at human S1P1 receptor assessed as cAMP accumulation by HTRF assay relative to S1P; format: functional
Cytochrome P450 1A2 = Cytochrome P450 1A2 (Homo sapiens, UniProt P05177); test: Inhibition of CYP1A2 (unknown origin); format: ADME
[12] = biological target: Sphingosine 1-phosphate receptor 1 (Rattus norvegicus, UniProt P48303); test: Agonist activity at rat S1P1 receptor assessed as cAMP accumulation by HTRF assay; format: functional
How it was run: (§3)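 S1P1 engagement measured as cyclase activity in a homogeneous time-resolved fluorescence (HTRF) assay.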

[13] = biological target: Sphingosine 1-phosphate receptor 3 (Homo sapiens, UniProt Q99500); test: Agonist activity at human S1P3 receptor by beta-arrestin recruitment assay
[14] = biological target: Sphingosine 1-phosphate receptor 1 (Rattus norvegicus) (UniProt P48303); test: Agonist activity at rat S1P1 receptor assessed as cAMP accumulation by HTRF assay relative to S1P; format: functional
[15] = biological target: T4, Sphingosine 1-phosphate receptor 4 (Homo sapiens) (UniProt O95977); test: Agonist activity at human S1P4 receptor by beta-arrestin recruitment assay relative to S1P
T4 sequence (whole entry): T2 sequence (O95977 whole entry)

[16] = biological target: T3, Sphingosine 1-phosphate receptor 1; test: Agonist activity at human S1P1 receptor assessed as cAMP accumulation by HTRF assay; format: functional; how it was run: as §3
[17] = Solubility in water in L-lysine adduct form; format: physicochemical
[18] = Activation of Inward rectifier potassium channel in human atrial myocytes; format: cell-based; details: Cardiac atrium
[19] = biological target: Sphingosine-1-phosphate receptor 1 (Canis lupus familiaris) (UniProt W5VNF7); test: Agonist activity at dog S1P1 receptor assessed as cAMP accumulation by HTRF assay relative to S1P; format: functional
[20] = AUC (0 to infinity) in Sprague-Dawley rat at 1 mg/kg, iv or at 1 mg/kg, po; format: ADME, organism-based; details: plasma
[21] = biological target: Sphingosine 1-phosphate receptor 2 (Homo sapiens, UniProt O95136); test: Agonist activity at human S1P2 receptor by beta-arrestin recruitment assay
[22] = Systemic clearance in Sprague-Dawley rat at 1 mg/kg, iv; format: ADME, organism-based; parameters: dose 1 mg/kg, route intravenous; details: in vivo
[23] = Ratio of drug level in rat brain to plasma at 1 mg/kg, po dosed for 6 consecutive days; format: ADME, organism-based; parameters: dose 1 mg/kg, route oral; details: read-out: BPR; how it was run: as §1
[24] = Cmax rat at 1000 mg/kg, po; format: ADME, organism-based; parameters: dose 1000 mg/kg, route oral; details: in vivo
[25] = biological target: Voltage-gated inwardly rectifying potassium channel KCNH2 (Homo sapiens, UniProt Q12809); test: Binding affinity to human ERG
[26] = biological target: T3, Sphingosine 1-phosphate receptor 1; test: Agonist activity at human S1P1 receptor by beta-arrestin recruitment assay
[27] = biological target: T3, Sphingosine 1-phosphate receptor 1; test: Agonist activity at human S1P1 receptor by beta-arrestin recruitment assay relative to S1P
Rattus norvegicus [28] = species: Rattus norvegicus; test: Reduction in lymphocyte count in Sprague-Dawley rat; format: functional, organism-based
How it was run: (§4)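 A PK/PD model relating plasma drug concentration to circulating lymphocyte counts was used to derive the plasma concentration that reduces lymphocytes by 50% (LL IC50, ng/mL).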

Cytochrome P450 3A4 = Cytochrome P450 3A4 (Homo sapiens, UniProt P08684); test: Inhibition of CYP3A4 (unknown origin); format: ADME
[29] = biological target: Sphingosine-1-phosphate receptor 1 (Canis lupus familiaris, UniProt W5VNF7); test: Agonist activity at dog S1P1 receptor assessed as cAMP accumulation by HTRF assay; format: functional; how it was run: as §3
Mus musculus [30] = species: Mus musculus; test: Reduction in lymphocyte count in mouse; format: functional, organism-based; how it was run: as §4
[31] = biological target: Sphingosine 1-phosphate receptor 1 (Macaca mulatta) (UniProt H9EUW9); test: Agonist activity at monkey S1P1 receptor assessed as cAMP accumulation by HTRF assay relative to S1P; format: functional
[32] = biological target: Sphingosine 1-phosphate receptor 1 (Mus musculus, UniProt O08530); test: Agonist activity at mouse S1P1 receptor assessed as cAMP accumulation by HTRF assay; format: functional; how it was run: as §3
[33] = system: P2Y purinoceptor (Rattus norvegicus); test: Binding affinity to P2Y purinoceptor (rat) by [35S]dATPalphaS competitive binding assay
[34] = Ratio of drug level in brain to plasma in Sprague-Dawley rat; format: ADME; details: read-out: BPR
How it was run: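 Abbreviated rat CNS distribution: a single 1.0 mg/kg oral dose, with brain and plasma drug levels measured over 6 h. Brain-to-plasma ratio derived from these levels.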

[35] = biological target: T1, Sphingosine 1-phosphate receptor 5; test: Agonist activity at human S1P5 receptor by beta-arrestin recruitment assay
[36] = biological target: Sphingosine 1-phosphate receptor 1 (Macaca mulatta, UniProt H9EUW9); test: Agonist activity at monkey S1P1 receptor assessed as cAMP accumulation by HTRF assay; format: functional; how it was run: as §3
Mus musculus [37] = test: Prevention of severity of disease in C57Bl/6 mouse experimental autoimmune encephalomyelitis model of multiple sclerosis at 1 mg/kg dosed for 24 days; format: functional, organism-based; parameters: dose 1 mg/kg; how it was run: as §2
[38] = biological target: Sphingosine 1-phosphate receptor 1 (Mus musculus) (UniProt O08530); test: Agonist activity at mouse S1P1 receptor assessed as cAMP accumulation by HTRF assay relative to S1P; format: functional
Rattus norvegicus [39] = species: Rattus norvegicus; test: Toxicity in telemeterized rat assessed as effect on cardiovascular function; format: organism-based, Heart; details: in vivo
Cytochrome P450 2C9 = Cytochrome P450 2C9 (Homo sapiens, UniProt P11712); test: Inhibition of CYP2C9 (unknown origin); format: ADME
Cytochrome P450 2C19 = Cytochrome P450 2C19 (Homo sapiens, UniProt P33261); test: Inhibition of CYP2C19 (unknown origin); format: ADME
[40] = Solubility in water in crystal phase; format: physicochemical
[41] = Cmax in Sprague-Dawley rat at 1 mg/kg, po; format: ADME, organism-based; parameters: dose 1 mg/kg, route oral; details: in vivo

T3 sequence (P21453 whole entry): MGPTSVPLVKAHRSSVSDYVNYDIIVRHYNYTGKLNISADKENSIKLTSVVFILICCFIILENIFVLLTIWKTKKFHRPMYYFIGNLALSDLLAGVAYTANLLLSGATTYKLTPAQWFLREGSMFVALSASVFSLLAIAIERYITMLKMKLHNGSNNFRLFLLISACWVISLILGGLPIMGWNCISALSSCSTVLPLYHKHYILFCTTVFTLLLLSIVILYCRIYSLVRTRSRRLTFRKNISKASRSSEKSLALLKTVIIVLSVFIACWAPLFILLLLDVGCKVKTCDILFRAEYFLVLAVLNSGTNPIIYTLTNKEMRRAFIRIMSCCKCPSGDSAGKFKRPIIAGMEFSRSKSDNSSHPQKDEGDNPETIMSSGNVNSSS
T1 sequence (Q9H228 whole entry): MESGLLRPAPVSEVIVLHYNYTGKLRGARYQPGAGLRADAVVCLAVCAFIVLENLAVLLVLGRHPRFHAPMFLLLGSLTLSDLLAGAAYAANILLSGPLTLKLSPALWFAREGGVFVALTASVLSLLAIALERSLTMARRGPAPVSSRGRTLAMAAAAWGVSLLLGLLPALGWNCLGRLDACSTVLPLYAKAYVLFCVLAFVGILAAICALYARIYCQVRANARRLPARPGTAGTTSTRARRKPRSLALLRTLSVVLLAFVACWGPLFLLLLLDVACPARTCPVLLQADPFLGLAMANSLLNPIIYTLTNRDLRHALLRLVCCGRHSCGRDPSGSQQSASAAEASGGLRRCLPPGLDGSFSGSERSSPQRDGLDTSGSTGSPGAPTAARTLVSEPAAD
Chain of Sphingosine 1-phosphate receptor 2 (O95136 whole entry): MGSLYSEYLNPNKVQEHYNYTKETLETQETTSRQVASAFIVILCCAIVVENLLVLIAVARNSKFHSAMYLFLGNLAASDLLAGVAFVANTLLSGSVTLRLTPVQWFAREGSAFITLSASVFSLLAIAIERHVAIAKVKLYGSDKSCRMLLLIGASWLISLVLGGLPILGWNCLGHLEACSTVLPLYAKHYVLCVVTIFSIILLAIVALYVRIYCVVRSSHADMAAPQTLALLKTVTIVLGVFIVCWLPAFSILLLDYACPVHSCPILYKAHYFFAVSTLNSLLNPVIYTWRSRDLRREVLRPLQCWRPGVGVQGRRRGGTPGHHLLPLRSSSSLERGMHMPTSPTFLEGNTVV
Chain of Cytochrome P450 3A4 (P08684 whole entry): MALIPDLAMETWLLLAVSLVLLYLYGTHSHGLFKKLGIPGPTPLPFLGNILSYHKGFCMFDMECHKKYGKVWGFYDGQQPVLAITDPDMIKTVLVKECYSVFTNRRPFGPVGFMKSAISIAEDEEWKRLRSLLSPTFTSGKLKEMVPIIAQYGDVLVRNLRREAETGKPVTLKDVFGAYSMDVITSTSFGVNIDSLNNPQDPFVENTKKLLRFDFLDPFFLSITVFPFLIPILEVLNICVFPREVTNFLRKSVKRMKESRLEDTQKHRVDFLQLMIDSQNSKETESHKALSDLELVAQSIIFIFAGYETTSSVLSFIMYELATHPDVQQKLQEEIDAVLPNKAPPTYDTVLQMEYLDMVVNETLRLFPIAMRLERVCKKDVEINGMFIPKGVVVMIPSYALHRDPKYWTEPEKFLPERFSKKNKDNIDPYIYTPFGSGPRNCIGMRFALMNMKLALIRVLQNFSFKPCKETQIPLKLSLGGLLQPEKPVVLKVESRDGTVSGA
Chain of Voltage-gated inwardly rectifying potassium channel KCNH2 (Q12809 whole entry): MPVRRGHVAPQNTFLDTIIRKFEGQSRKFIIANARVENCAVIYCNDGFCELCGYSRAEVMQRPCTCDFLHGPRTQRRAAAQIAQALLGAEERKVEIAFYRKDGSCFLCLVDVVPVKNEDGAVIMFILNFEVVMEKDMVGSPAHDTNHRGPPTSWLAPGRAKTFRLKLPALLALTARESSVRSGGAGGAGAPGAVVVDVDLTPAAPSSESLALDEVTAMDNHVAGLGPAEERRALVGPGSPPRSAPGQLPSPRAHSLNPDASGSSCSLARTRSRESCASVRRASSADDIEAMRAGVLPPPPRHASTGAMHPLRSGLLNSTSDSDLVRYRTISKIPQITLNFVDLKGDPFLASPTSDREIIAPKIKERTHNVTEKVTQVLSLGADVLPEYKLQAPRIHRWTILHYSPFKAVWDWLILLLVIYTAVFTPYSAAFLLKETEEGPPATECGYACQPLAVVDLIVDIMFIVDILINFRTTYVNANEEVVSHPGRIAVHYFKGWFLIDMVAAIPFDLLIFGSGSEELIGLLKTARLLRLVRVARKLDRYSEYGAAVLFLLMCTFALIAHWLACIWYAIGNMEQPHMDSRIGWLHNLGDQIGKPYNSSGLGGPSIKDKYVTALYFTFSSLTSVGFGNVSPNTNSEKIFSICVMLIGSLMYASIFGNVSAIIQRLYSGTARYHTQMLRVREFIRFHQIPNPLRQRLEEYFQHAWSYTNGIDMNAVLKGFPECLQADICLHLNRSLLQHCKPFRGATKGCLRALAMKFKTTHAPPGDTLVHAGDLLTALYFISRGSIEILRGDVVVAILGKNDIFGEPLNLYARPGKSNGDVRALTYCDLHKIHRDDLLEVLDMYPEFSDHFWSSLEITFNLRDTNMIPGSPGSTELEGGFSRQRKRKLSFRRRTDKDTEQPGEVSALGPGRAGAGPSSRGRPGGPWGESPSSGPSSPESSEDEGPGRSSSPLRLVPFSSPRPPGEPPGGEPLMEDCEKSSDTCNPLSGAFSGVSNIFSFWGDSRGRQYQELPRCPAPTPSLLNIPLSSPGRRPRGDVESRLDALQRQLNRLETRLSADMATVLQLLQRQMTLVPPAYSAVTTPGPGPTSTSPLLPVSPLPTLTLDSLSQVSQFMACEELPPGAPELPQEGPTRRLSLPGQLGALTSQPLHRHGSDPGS
Chain of Sphingosine 1-phosphate receptor 3 (Q99500 whole entry): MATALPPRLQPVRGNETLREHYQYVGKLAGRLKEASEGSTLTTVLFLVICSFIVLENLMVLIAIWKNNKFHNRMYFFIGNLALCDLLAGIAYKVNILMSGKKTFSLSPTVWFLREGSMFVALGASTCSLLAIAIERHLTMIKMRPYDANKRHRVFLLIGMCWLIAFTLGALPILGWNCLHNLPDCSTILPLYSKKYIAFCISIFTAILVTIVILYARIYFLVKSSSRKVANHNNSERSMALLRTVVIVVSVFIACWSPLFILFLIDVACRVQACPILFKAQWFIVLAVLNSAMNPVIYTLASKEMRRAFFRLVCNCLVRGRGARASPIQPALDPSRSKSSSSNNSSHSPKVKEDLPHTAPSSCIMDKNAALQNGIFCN
Chain of Cytochrome P450 2C9 (P11712 whole entry): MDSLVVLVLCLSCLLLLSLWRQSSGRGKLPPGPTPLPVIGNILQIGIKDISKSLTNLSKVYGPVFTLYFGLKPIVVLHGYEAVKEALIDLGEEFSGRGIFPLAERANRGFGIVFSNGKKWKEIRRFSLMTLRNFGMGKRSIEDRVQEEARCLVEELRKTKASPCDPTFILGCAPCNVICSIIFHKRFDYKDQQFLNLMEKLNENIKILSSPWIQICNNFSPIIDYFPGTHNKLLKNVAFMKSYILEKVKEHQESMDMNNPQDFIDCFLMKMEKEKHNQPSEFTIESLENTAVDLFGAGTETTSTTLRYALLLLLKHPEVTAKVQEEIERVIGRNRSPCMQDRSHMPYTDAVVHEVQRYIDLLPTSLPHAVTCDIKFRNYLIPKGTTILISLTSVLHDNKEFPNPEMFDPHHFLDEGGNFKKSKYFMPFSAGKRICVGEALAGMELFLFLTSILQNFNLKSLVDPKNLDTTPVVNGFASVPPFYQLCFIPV
Chain of Cytochrome P450 2D6 (P10635 whole entry): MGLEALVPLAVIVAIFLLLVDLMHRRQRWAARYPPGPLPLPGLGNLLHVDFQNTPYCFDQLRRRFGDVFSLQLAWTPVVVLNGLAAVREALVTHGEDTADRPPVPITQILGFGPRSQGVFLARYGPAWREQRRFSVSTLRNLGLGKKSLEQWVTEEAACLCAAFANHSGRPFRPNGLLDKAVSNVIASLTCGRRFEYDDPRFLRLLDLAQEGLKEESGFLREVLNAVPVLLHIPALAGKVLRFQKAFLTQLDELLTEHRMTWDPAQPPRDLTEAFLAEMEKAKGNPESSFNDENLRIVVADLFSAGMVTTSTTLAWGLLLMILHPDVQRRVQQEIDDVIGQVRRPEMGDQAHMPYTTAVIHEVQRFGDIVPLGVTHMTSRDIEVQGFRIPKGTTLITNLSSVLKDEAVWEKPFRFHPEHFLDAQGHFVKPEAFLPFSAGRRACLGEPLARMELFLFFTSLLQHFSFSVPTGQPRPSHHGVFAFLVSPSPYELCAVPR
Chain of Sphingosine 1-phosphate receptor 1 (Macaca mulatta, UniProt H9EUW9) (H9EUW9 whole entry): as the sequence (P21453 whole entry) above, with P3S, H12L, I37T, K41R, S189P, I241M, E365D counted along it
Chain of Sphingosine 1-phosphate receptor 1 (Macaca mulatta) (H9EUW9 as listed by the source): as the sequence (P21453 whole entry) above, with P3S, H12L, I37T, K41R, S189P, I241M, E365D counted along it
Chain of Sphingosine 1-phosphate receptor 1 (Rattus norvegicus, UniProt P48303) (P48303 whole entry): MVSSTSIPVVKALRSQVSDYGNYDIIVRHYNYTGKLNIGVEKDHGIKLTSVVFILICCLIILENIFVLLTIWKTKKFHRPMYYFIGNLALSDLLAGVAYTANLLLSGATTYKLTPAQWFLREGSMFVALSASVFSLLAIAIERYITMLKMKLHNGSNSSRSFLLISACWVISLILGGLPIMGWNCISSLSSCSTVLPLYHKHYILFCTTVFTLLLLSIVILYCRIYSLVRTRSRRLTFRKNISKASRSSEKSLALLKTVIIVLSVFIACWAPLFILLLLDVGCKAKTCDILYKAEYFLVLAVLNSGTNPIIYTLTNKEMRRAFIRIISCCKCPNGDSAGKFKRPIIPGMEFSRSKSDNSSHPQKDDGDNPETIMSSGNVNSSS
Chain of Sphingosine 1-phosphate receptor 1 (Rattus norvegicus) (P48303 whole entry): as above

concentration at 6 days [1]: 568 ng/mL
Vd [2]: 0.831 L/kg
half-life [3]: 5.09 h
concentration at 6 days [4]: 352 ng/mL
bioavailability [5]: 56.6%
IC50 (Cytochrome P450 2D6): > 50000 nM
Emax [7]: 59%
EC50 [8]: 85 nM
Tmax [10]: 4.67 h
Emax [11]: 99%
IC50 (Cytochrome P450 1A2): > 50000 nM
EC50 [12]: 0.05 nM
EC50 [13]: > 10000 nM
Emax [14]: 81%
Emax [15]: 29%
EC50 [16]: 0.021 nM
solubility [17]: > 100 mg/mL
EC50 [18]: 8.9 nM
Emax [19]: 59%
AUC(0-inf) [20]: 6160 ng·h/mL
EC50 [21]: > 10000 nM
clearance [22]: 1.54 mL/min/kg
Kp at 6 days [23]: 1.61
Cmax [24]: 72200 ng/mL
EC50 [26]: 0.62 nM
Emax [27]: 112%
IC50 (Rattus norvegicus [28]): 0.0254 µg/mL (≈ 0.0527 µM)
IC50 (Cytochrome P450 3A4): > 50000 nM
EC50 [29]: 0.049 nM
IC50 (Mus musculus [30]): 0.0183 µg/mL (≈ 0.038 µM)
Emax [31]: 84%
EC50 [32]: 0.064 nM
IC50 [33]: Not Active
Kp [34]: 0.27
EC50 [35]: 19 nM
EC50 [36]: 0.058 nM
Emax [38]: 95%
IC50 (Cytochrome P450 2C9): > 50000 nM
IC50 (Cytochrome P450 2C19): > 50000 nM
solubility [40]: < 0.001 mg/mL
Cmax [41]: 584 ng/mL
SMILES: CC(C)Oc1ccc(COc2ccc3c(c2)c(Cl)c2n3CC[C@@H]2CC(=O)O)cc1C(F)(F)F
Activity (Mus musculus [6]): Dose-dependent effect
Activity (Mus musculus [9]): inactive
Activity [25]: Not Active
Activity (Mus musculus [37]): Active
Activity (Rattus norvegicus [39]): Non-toxic
